Experimental data taken from ChEMBL document CHEMBL1143786, “Constrained analogs of CB-1 antagonists: 1,5,6,7-Tetrahydro-4H-pyrrolo[3,2-c]pyridine-4-one derivatives” (Bioorg Med Chem Lett, 2007).

Legend:
Cannabinoid receptor 1 [1] = target: T1, Cannabinoid receptor 1 (Homo sapiens, UniProt P21554); assay: Displacement of [3H]CP-55940 from human CB1 receptor expressed in HEK cells; format: cell-based, HEK293
Method in brief: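 Membranes from HEK 293 cells expressing human CB-1, suspended in ice-cold 50 mM Tris pH 7.4, 2.5 mM EDTA, 5 mM MgCl2, 0.1% fatty acid free BSA; 3.3 µg protein incubated with 0.3 nM [3H]CP 55940 and graded compound, 30 °C, 90 min with shaking, triplicate. Nonspecific binding defined with 10 µM WIN 55212-2; filtration through GF/C, scintillation counting; Ki via Cheng–Prusoff from nonlinear-regression IC50.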

Cannabinoid receptor 1 [2] = target: T1, Cannabinoid receptor 1; assay: Antagonist activity at CB1 receptor; format: functional
[3] = Cmax in Wistar rat at 10 mg/kg, po; format: ADME, organism-based; design: dose 10 mg/kg, route oral; conditions: in vivo
Method in brief: (§1)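 Male Wistar rats, single oral dose of 10 mg/kg. Plasma exposure measured as Cmax and as AUC over 0–2 h.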

Cannabinoid receptor 2 = Cannabinoid receptor 2 (Homo sapiens, UniProt P34972); assay: Displacement of [3H]CP-55940 from human CB2 receptor expressed in HEK cells; format: cell-based, HEK293
Method in brief: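 Membranes from HEK 293 cells expressing human CB-2, in ice-cold 50 mM Tris pH 7.4, 2.5 mM EDTA, 5 mM MgCl2, 0.1% fatty-acid-free BSA. 3.3 µg protein with 0.3 nM [3H]CP 55940 and varying competitor, triplicate, 30 °C for 90 min with shaking. Nonspecific binding with 10 µM WIN 55212-2. Filtration onto GF/C, scintillation counting; Ki from IC50 by Cheng–Prusoff.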

Rattus norvegicus [4] = assay: Reduction in body weight in genetically obese Zucker rat at 5 mg/kg, po qd; format: functional; design: scale not given: the % may be the effect or the level left
Method in brief: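 Zucker fa/fa rats, single-housed on grid floors, sham-dosed with vehicle for at least 5 days, then weight-matched on 2-day baseline. Daily oral dosing at 5 mg/kg, 2 mL/kg, in PEG/methanesulfonic acid (80:20) before the nocturnal feeding phase. Body weight recorded daily over 9 days; mean ± SEM, 9–10 rats/group.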

[5] = AUC ( 0 to 2 hrs) in Wistar rat at 10 mg/kg, po; format: ADME, organism-based; design: time < 2 hr, dose 10 mg/kg, route oral; conditions: plasma; method in brief: as §1
Rattus norvegicus [6] = assay: Reduction in food intake in fasted-refed Wistar rat at 10 mg/kg, po after 4 hrs; format: functional; design: scale not given: the % may be the effect or the level left
Method in brief: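 Wistar rats fasted overnight (18 h), then given vehicle or compound orally at 10 mg/kg as a suspension in 30% cyclodextrin, 2 mL/kg, 1 h before re-feeding. Cumulative food intake from pre-weighed jars at 30, 60, 90, 180 and 240 min.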

Cannabinoid receptor 2, sequence (P34972 whole entry): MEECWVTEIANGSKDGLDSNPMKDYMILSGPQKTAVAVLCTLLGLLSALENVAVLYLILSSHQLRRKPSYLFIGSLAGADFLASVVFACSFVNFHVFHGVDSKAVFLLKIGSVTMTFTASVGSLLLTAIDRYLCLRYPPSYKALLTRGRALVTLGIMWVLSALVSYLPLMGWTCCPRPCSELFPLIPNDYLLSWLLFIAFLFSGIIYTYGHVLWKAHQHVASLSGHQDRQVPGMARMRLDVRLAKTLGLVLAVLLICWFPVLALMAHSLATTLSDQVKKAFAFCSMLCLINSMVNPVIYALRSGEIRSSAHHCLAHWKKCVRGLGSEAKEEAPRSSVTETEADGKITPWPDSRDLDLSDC
T1 sequence (P21554 whole entry): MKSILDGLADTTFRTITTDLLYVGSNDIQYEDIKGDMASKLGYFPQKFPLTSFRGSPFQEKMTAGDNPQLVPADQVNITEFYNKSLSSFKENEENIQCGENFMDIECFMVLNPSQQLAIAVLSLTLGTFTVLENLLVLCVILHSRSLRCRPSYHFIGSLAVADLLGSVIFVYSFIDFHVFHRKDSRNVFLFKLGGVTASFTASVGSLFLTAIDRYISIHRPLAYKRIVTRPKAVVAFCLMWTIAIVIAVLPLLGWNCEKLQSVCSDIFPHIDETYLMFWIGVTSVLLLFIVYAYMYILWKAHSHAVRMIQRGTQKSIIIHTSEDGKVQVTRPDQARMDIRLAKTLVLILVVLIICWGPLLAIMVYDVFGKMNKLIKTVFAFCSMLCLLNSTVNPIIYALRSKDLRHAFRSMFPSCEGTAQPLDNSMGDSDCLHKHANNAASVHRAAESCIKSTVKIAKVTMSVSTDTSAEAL

Structure (SMILES)	Ki (Cannabinoid receptor 1 [1])	IC50 (Cannabinoid receptor 1 [1])	also measured
COc1ccc(-c2c(C)c3c(n2-c2ccc(Cl)cc2Cl)CCN(C2CCCCC2)C3=O)cc1OC	5.5 nM	–	–
COc1ccc(-c2c(C)c3c(n2-c2ccccc2Cl)CCN(C2CCCCC2)C3=O)cc1	7.5 nM	–	–
Cc1c2c(n(-c3ccc(Cl)cc3Cl)c1-c1cccs1)CCN(C1CCCCC1)C2=O	–	19 nM	–
Cc1c2c(n(-c3ccc(Cl)cc3Cl)c1-c1ccc(Cl)cc1)CCN(C1CCCCC1)C2=O	7.5 nM	–	Kb (Cannabinoid receptor 1 [2]): 6.5 nM; Cmax [3]: < 50 nM; Ki (Cannabinoid receptor 2): 8300 nM
Cc1c2c(n(-c3ccc(Cl)cc3Cl)c1-c1ccccc1)CCN(C1CCCCC1)C2=O	–	16 nM	–
Cc1c2c(n(-c3ccc(Cl)cc3Cl)c1-c1cccc(C(F)(F)F)c1)CCN(C1CCCCC1)C2=O	–	67 nM	–
Cc1c2c(n(-c3c(Cl)cccc3Cl)c1-c1ccc(Cl)cc1)CCN(C1CCCCC1)C2=O	200 nM	–	–
COc1ccc(-c2c(C)c3c(n2-c2ccccc2Cl)CCN(N2CCCCC2)C3=O)cc1	20 nM	–	Cmax [3]: 620 nM; Activity (Rattus norvegicus [4]): -3%; AUC(0-t) at 2 h [5]: 0.58 µM·h; Activity (Rattus norvegicus [6]): 36%; Ki (Cannabinoid receptor 2): 850 nM
Cc1ccccc1-n1c2c(c(C)c1-c1ccc(F)cc1)C(=O)N(C1CCCCC1)CC2	–	40 nM	–
Cc1c2c(n(-c3ccc(Cl)cc3Cl)c1-c1ccc(N)cc1)CCN(C1CCCCC1)C2=O	920 nM	–	–
COc1cccc(-c2c(C)c3c(n2-c2ccc(Cl)cc2Cl)CCN(C2CCCCC2)C3=O)c1	–	6.8 nM	–
Cc1c2c(n(-c3ccc(Cl)cc3Cl)c1-c1cccc(N)c1)CCN(C1CCCCC1)C2=O	450 nM	–	–
Cc1cccc(-c2c(C)c3c(n2-c2ccc(Cl)cc2Cl)CCN(C2CCCCC2)C3=O)c1	–	17 nM	–
Cc1c2c(n(-c3ccc(Cl)cc3Cl)c1-c1ccc3c(c1)OCO3)CCN(C1CCCCC1)C2=O	–	12 nM	–
Cc1c2c(n(-c3ccc(Cl)cc3)c1-c1ccc(Cl)cc1Cl)CCN(C1CCCCC1)C2=O	> 2500 nM	–	–
COc1ccc(-c2c(C)c3c(n2-c2ccccc2C)CCN(N2CCCCC2)C3=O)cc1	74 nM	–	–
COc1ccc(-c2c(C)c3c(n2-c2ccc(Cl)cc2Cl)CCN(C2CCCCC2)C3=O)cc1	7.9 nM	–	–
Cc1cn(-c2ccc(Cl)cc2Cl)c2c1C(=O)N(C1CCCCC1)CC2	240 nM	–	–

Structure (SMILES)	Ki (Cannabinoid receptor 1 [1])	IC50 (Cannabinoid receptor 1 [1])	also measured
Cc1c2c(n(-c3ccc(Cl)cc3Cl)c1-c1ccc(C(F)(F)F)cc1)CCN(C1CCCCC1)C2=O	4.1 nM	–	–
Cc1c2c(n(-c3ccccc3Cl)c1-c1ccc(Cl)cc1)CCN(N1CCCCC1)C2=O	3.5 nM	–	Ki (Cannabinoid receptor 2): 1100 nM
Cc1c2c(n(-c3ccc(Cl)cc3)c1-c1ccc(Cl)cc1)CCN(C1CCCCC1)C2=O	> 2500 nM	–	–
Cc1c2c(n(-c3ccc(Cl)cc3Cl)c1-c1ccc(Cl)cc1)CCN(N1CCCCC1)C2=O	2.2 nM	–	Kb (Cannabinoid receptor 1 [2]): 12 nM; Ki (Cannabinoid receptor 2): 1300 nM
Cc1c2c(n(-c3ccccc3Cl)c1-c1ccc(Cl)cc1)CCN(C1CCCCC1)C2=O	2.8 nM	–	–
CSc1ccc(-c2c(C)c3c(n2-c2ccc(Cl)cc2Cl)CCN(C2CCCCC2)C3=O)cc1	> 2500 nM	–	–
Cc1c2c(n(-c3ccc(Cl)cc3Cl)c1-c1cc3ccccc3s1)CCN(C1CCCCC1)C2=O	–	23 nM	–
Cc1c(C(=O)NN2CCCCC2)nn(-c2ccc(Cl)cc2Cl)c1-c1ccc(Cl)cc1 [RIMONABANT]	–	–	Activity (Rattus norvegicus [4]): -5.6%
Cc1c2c(n(-c3ccc(Cl)cc3Cl)c1-c1ccco1)CCN(C1CCCCC1)C2=O	–	20 nM	–
Cc1c2c(n(-c3ccc(Cl)cc3Cl)c1-c1cccnc1)CCN(C1CCCCC1)C2=O	390 nM	–	–
Cc1c2c(n(-c3ccc(Cl)cc3Cl)c1-c1ccc(C(=O)O)cc1)CCN(C1CCCCC1)C2=O	> 2500 nM	–	–
Cc1c2c(n(-c3ccc(Cl)cc3Cl)c1-c1ccsc1)CCN(C1CCCCC1)C2=O	–	37 nM	–
Cc1c2c(n(-c3ccc(Cl)cc3Cl)c1-c1ccc(F)cc1)CCN(C1CCCCC1)C2=O	6 nM	–	–
C=Cc1ccc(-c2c(C)c3c(n2-c2ccc(Cl)cc2Cl)CCN(C2CCCCC2)C3=O)cc1	9.8 nM	–	–
COc1ccc(-c2c(C)c3c(n2-c2ccccc2C)CCN(C2CCCCC2)C3=O)cc1	–	22 nM	–
Cc1ccc(-c2c(C)c3c(n2-c2ccc(Cl)cc2Cl)CCN(C2CCCCC2)C3=O)cc1	10 nM	–	–
Cc1ccccc1-n1c2c(c(C)c1-c1ccc(C(F)(F)F)cc1)C(=O)N(C1CCCCC1)CC2	–	9.3 nM	–
